Activity calls are given as the source filed them. No cut-off for these calls is given here.
Tests used:
Rhizopus homothallicus [1] = test: Antimicrobial activity against Rhizopus homothallicus isolate 6360 after 24 hrs in yeast nitrogen base complete medium by broth microdilution method; format: functional
Outline: (§1)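 Broth microdilution in YNB complete medium with colistin at 128 to 0.12 μg/ml. Freshly collected spores were inoculated at 0.5 × 10^4 to 4 × 10^4 cells/ml and incubated 24 h at 37°C. MIC was read visually as the lowest concentration with complete (100%) growth inhibition.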

Rhizopus arrhizus [2] = test: Antimicrobial activity against Rhizopus oryzae isolate 4153 after 24 hrs in RMPI 1640 medium by broth microdilution method; format: functional, organism-based
Outline: (§2)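 Colistin was serially diluted from 64 to 0.06 μg/ml in RPMI 1640 with glucamine and without bicarbonate. Fresh spores from 48–72 h YAG plates were added at 0.5 × 10^4 to 4 × 10^4 cells/ml. Plates were incubated 24 h at 37°C. MIC was read visually as the lowest concentration giving 100% growth inhibition.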

Rhizopus arrhizus [3] = test: Antimicrobial activity against Rhizopus oryzae isolate 5496 after 24 hrs in yeast nitrogen base complete medium by broth microdilution method; format: functional, organism-based; outline: as §1
Rhizopus arrhizus [4] = test: Antimicrobial activity against Rhizopus oryzae at 16 ug/disk after 24 hrs by disk diffusion method; format: functional, organism-based
Outline: (§3)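 Paper disks loaded with 8, 16 or 32 μg colistin were placed on agar plates inoculated with 200 μl of a 10^6 cells/ml R. oryzae spore suspension. After 24 h at 37°C, the diameter of the inhibition zone was measured.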

Rhizopus homothallicus [5] = test: Antimicrobial activity against Rhizopus homothallicus isolate 5910 after 24 hrs in yeast nitrogen base complete medium by broth microdilution method; format: functional; outline: as §1
Mucor circinelloides [6] = test: Antimicrobial activity against Mucor circinelloides isolate 4818 after 24 hrs in RMPI 1640 medium by broth microdilution method; format: functional, organism-based; outline: as §2
Mucor circinelloides [7] = test: Antimicrobial activity against Mucor circinelloides isolate 4030 after 24 hrs in RMPI 1640 medium by broth microdilution method; format: functional, organism-based; outline: as §2
Rhizopus arrhizus [8] = test: Antimicrobial activity against Rhizopus oryzae isolate 5879 after 24 hrs in RMPI 1640 medium by broth microdilution method; format: functional, organism-based
Outline: (§4)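 Broth microdilution in RPMI 1640 with […], without bicarbonate. Colistin was serially diluted 64 to 0.06 μg/ml. Spores came from YAG plates grown 48–72 h at 37°C, were filtered and counted, and were inoculated at 0.5 × 10^4 to 4 × 10^4 cells/ml. Plates were incubated 24 h at 37°C. MIC was read visually as the lowest concentration giving 100% growth inhibition.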

Mucor circinelloides [9] = test: Antimicrobial activity against Mucor circinelloides isolate 5904 after 24 hrs in RMPI 1640 medium by broth microdilution method; format: functional, organism-based; outline: as §2
Rhizopus microsporus = test: Antimicrobial activity against Rhizopus microsporus isolate 6164 after 24 hrs in yeast nitrogen base complete medium by broth microdilution method; format: functional; outline: as §1
Rhizopus arrhizus [10] = test: Antimicrobial activity against Rhizopus oryzae at 32 ug/disk after 24 hrs by disk diffusion method; format: functional, organism-based; outline: as §3
[11] = tested on: Cunninghamella bertholletiae; test: Antimicrobial activity against Cunninghamella bertholletiae isolate 6733 after 24 hrs in yeast nitrogen base complete medium by broth microdilution method; format: functional, organism-based; outline: as §1
[12] = tested on: Cunninghamella bertholletiae; test: Antimicrobial activity against Cunninghamella bertholletiae isolate 6694 after 24 hrs in yeast nitrogen base complete medium by broth microdilution method; format: functional, organism-based; outline: as §1
Rhizopus homothallicus [13] = test: Antimicrobial activity against Rhizopus homothallicus isolate 6360 after 24 hrs in RMPI 1640 medium by broth microdilution method; format: functional; outline: as §2
Rhizopus homothallicus [14] = test: Antimicrobial activity against Rhizopus homothallicus isolate 5790 after 24 hrs in RMPI 1640 medium by broth microdilution method; format: functional; outline: as §2
Rhizopus arrhizus [15] = test: Antimicrobial activity against Rhizopus oryzae isolate 5879 after 24 hrs in yeast nitrogen base complete medium by broth microdilution method; format: functional, organism-based
Outline: (§5)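 Microdilution was done in yeast nitrogen base complete medium, with colistin serially diluted 128 to 0.12 μg/ml. Spores were harvested from YAG plates (48–72 h, 37°C), washed, filtered and counted, then added at 0.5 × 10^4 to 4 × 10^4 cells/ml. After 24 h at 37°C, MIC was taken visually as the lowest concentration with complete growth inhibition.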

Rhizopus [16] = test: Antimicrobial activity against […] isolate 6254 after 24 hrs in yeast nitrogen base complete medium by broth microdilution method; format: functional, organism-based; outline: as §1
Mucor circinelloides [17] = test: Antimicrobial activity against Mucor circinelloides isolate 4030 after 24 hrs in yeast nitrogen base complete medium by broth microdilution method; format: functional, organism-based; outline: as §1
Rhizopus arrhizus [18] = test: Antimicrobial activity against Rhizopus oryzae isolate 6725 after 24 hrs in yeast nitrogen base complete medium by broth microdilution method; format: functional, organism-based; outline: as §5
Rhizopus homothallicus [19] = test: Antimicrobial activity against Rhizopus homothallicus isolate 5790 after 24 hrs in yeast nitrogen base complete medium by broth microdilution method; format: functional; outline: as §1
Rhizopus arrhizus [20] = test: Antimicrobial activity against Rhizopus oryzae isolate 6093 after 24 hrs in RMPI 1640 medium by broth microdilution method; format: functional, organism-based; outline: as §4
Rhizopus arrhizus [21] = test: Antimicrobial activity against Rhizopus oryzae assessed as plasma membrane disruption-related ATP release at 8 ug/ml after 30 mins by Cell Titer-Glo luminescent assay; format: functional, organism-based
Outline: (§6)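 Spores at 10^7 cells/ml in RPMI 1640 were germinated about 6 h at 37°C. Germlings were resuspended in RPMI with colistin at 8 or 32 μg/ml, or drug-free, and shaken at 37°C. Supernatants taken at 5, 30, 60 and 90 min were assayed for released ATP by CellTiter-Glo luminescence.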

Rhizopus homothallicus [22] = test: Antimicrobial activity against Rhizopus homothallicus isolate 5910 after 24 hrs in RMPI 1640 medium by broth microdilution method; format: functional; outline: as §2
Rhizopus [23] = test: Antimicrobial activity against Rhizopus sp. isolate 4523 after 24 hrs in RMPI 1640 medium by broth microdilution method; format: functional, organism-based; outline: as §4
Rhizopus arrhizus [24] = test: Antimicrobial activity against Rhizopus oryzae isolate 6725 after 24 hrs in RMPI 1640 medium by broth microdilution method; format: functional, organism-based; outline: as §4
Rhizopus arrhizus [25] = test: Antimicrobial activity against Rhizopus oryzae assessed as plasma membrane disruption-related ATP release at 32 ug/ml after 30 mins by Cell Titer-Glo luminescent assay; format: functional, organism-based; outline: as §6
[26] = tested on: Cunninghamella bertholletiae; test: Antimicrobial activity against Cunninghamella bertholletiae isolate 6694 after 24 hrs in RMPI 1640 medium by broth microdilution method; format: functional, organism-based; outline: as §2
Mucor circinelloides [27] = test: Antimicrobial activity against Mucor circinelloides isolate 5904 after 24 hrs in yeast nitrogen base complete medium by broth microdilution method; format: functional, organism-based; outline: as §1
[28] = tested on: Cunninghamella bertholletiae; test: Antimicrobial activity against Cunninghamella bertholletiae isolate 5633 after 24 hrs in RMPI 1640 medium by broth microdilution method; format: functional, organism-based; outline: as §2
Rhizopus [29] = test: Antimicrobial activity against Rhizopus sp. isolate 4523 after 24 hrs in yeast nitrogen base complete medium by broth microdilution method; format: functional, organism-based; outline: as §5

MIC (Rhizopus homothallicus [1]): 128 µg/mL | MIC (Rhizopus arrhizus [2]): 16 µg/mL | MIC (Rhizopus arrhizus [3]): 128 µg/mL | MIC (Rhizopus homothallicus [5]): 128 µg/mL | MIC (Mucor circinelloides [6]): 32 µg/mL | MIC (Mucor circinelloides [7]): 16 µg/mL | MIC (Rhizopus arrhizus [8]): 32 µg/mL | MIC (Mucor circinelloides [9]): 16 µg/mL | MIC (Rhizopus microsporus): 128 µg/mL | MIC [11]: 128 µg/mL | MIC [12]: 128 µg/mL | MIC (Rhizopus homothallicus [13]): 32 µg/mL | MIC (Rhizopus homothallicus [14]): 16 µg/mL | MIC (Rhizopus arrhizus [15]): 128 µg/mL | MIC (Rhizopus [16]): 128 µg/mL | MIC (Mucor circinelloides [17]): 128 µg/mL | MIC (Rhizopus arrhizus [18]): 128 µg/mL | MIC (Rhizopus homothallicus [19]): 128 µg/mL | MIC (Rhizopus arrhizus [20]): 16 µg/mL | MIC (Rhizopus homothallicus [22]): 32 µg/mL | MIC (Rhizopus [23]): 16 µg/mL | MIC (Rhizopus arrhizus [24]): 16 µg/mL | MIC [26]: 16 µg/mL | MIC (Mucor circinelloides [27]): 128 µg/mL | MIC [28]: 16 µg/mL | MIC (Rhizopus [29]): 128 µg/mL
Sequence: COLISTIN
MFC (Rhizopus homothallicus [1]): > 128 µg/mL | MFC (Rhizopus arrhizus [2]): 64 µg/mL | MFC (Rhizopus arrhizus [3]): > 128 µg/mL | inhibition zone (IZ) (Rhizopus arrhizus [4]): 19 mm | MFC (Rhizopus homothallicus [5]): > 128 µg/mL | MFC (Mucor circinelloides [6]): 32 µg/mL | MFC (Mucor circinelloides [7]): 64 µg/mL | MFC (Rhizopus arrhizus [8]): 32 µg/mL | MFC (Mucor circinelloides [9]): 64 µg/mL | MFC (Rhizopus microsporus): > 128 µg/mL | inhibition zone (IZ) (Rhizopus arrhizus [10]): 21 mm | MFC [11]: > 128 µg/mL | MFC [12]: > 128 µg/mL | MFC (Rhizopus homothallicus [13]): 64 µg/mL | MFC (Rhizopus homothallicus [14]): 64 µg/mL | MFC (Rhizopus arrhizus [15]): > 128 µg/mL | MFC (Rhizopus [16]): > 128 µg/mL | MFC (Mucor circinelloides [17]): > 128 µg/mL | MFC (Rhizopus arrhizus [18]): > 128 µg/mL | MFC (Rhizopus homothallicus [19]): > 128 µg/mL | MFC (Rhizopus arrhizus [20]): 32 µg/mL | Activity (Rhizopus arrhizus [21]): Active | MFC (Rhizopus homothallicus [22]): 32 µg/mL | MFC (Rhizopus [23]): 64 µg/mL | MFC (Rhizopus arrhizus [24]): 32 µg/mL | Activity (Rhizopus arrhizus [25]): Active | MFC [26]: 64 µg/mL | MFC (Mucor circinelloides [27]): > 128 µg/mL | MFC [28]: 64 µg/mL | MFC (Rhizopus [29]): > 128 µg/mL

Reference: ChEMBL document CHEMBL1212759, “Antifungal activity of colistin against mucorales species in vitro and in a murine model of Rhizopus oryzae pulmonary infection” (Antimicrob Agents Chemother, 2010)
